Results: ChEMBL document CHEMBL1137710, “Synthesis and in vitro antitumor activity of new quinoxaline derivatives” (2009)

Assays:
Type in all cases: functional
ACHN = test: Growth inhibition of human ACHN cells after 48 hrs by sulforhodamine B assay
SR = test: Growth inhibition of human SR cells after 48 hrs by sulforhodamine B assay
Summary of the method: (§1)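 Run in the NCI 60-human-tumour-cell-line panel, tested over a 5-log dose range. Dose–response curves gave three values per cell line, each as a log10 molar concentration: GI50 (50% inhibition of net cell growth), TGI (total inhibition of net growth) and LC50 (50% net cell death). The mean graph midpoint is the arithmetic mean over all lines, with insensitive lines entered at the highest concentration tested.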

UACC-257 = test: Growth inhibition of human UACC257 cells after 48 hrs by sulforhodamine B assay; settings: UACC-257, 48 h; summary of the method: as §1
NCI-H23 = test: Growth inhibition of human NCI-H23 cells after 48 hrs by sulforhodamine B assay; settings: NCI-H23, 48 h
Summary of the method: (§2)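 NCI 60-human-tumor-cell-line panel, with compounds tested over a 5-log dose range. Values are taken from dose-response curves as log10 molar concentrations: GI50 is 50% net growth inhibition, TGI is total growth inhibition, and LC50 is 50% net cell death.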

CCRF-CEM = test: Growth inhibition of human CCRF-CEM cells after 48 hrs by sulforhodamine B assay; summary of the method: as §2
COLO 205 = test: Growth inhibition of human COLO205 cells after 48 hrs by sulforhodamine B assay; settings: COLO 205, 48 h; summary of the method: as §2
T47D = test: Growth inhibition of human T47D cells after 48 hrs by sulforhodamine B assay; summary of the method: as §1
TK-10 = test: Growth inhibition of human TK10 cells after 48 hrs by sulforhodamine B assay; settings: TK-10, 48 h; summary of the method: as §1
SK-OV-3 = test: Growth inhibition of human SKOV3 cells after 48 hrs by sulforhodamine B assay; settings: SK-OV-3, 48 h; summary of the method: as §2
HT-29 = test: Growth inhibition of human HT-29 cells after 48 hrs by sulforhodamine B assay; settings: HT-29, 48 h; summary of the method: as §2
SF-295 = test: Growth inhibition of human SF295 cells after 48 hrs by sulforhodamine B assay; settings: SF-295, 48 h; summary of the method: as §2
RXF 393 = test: Growth inhibition of human RXF393 cells after 48 hrs by sulforhodamine B assay; settings: RXF 393, 48 h; summary of the method: as §2
SN12C = test: Growth inhibition of human SN12C cells after 48 hrs by sulforhodamine B assay; summary of the method: as §1
SK-MEL-2 = test: Growth inhibition of human SK-MEL-2 cells after 48 hrs by sulforhodamine B assay; settings: SK-MEL-2, 48 h; summary of the method: as §2
SK-MEL-5 = test: Growth inhibition of human SK-MEL-5 cells after 48 hrs by sulforhodamine B assay; settings: SK-MEL-5, 48 h; summary of the method: as §2
HOP-92 = test: Growth inhibition of human HOP92 cells after 48 hrs by sulforhodamine B assay; settings: HOP-92, 48 h; summary of the method: as §2
A498 = test: Growth inhibition of human A498 cells after 48 hrs by sulforhodamine B assay; settings: A498, 48 h; summary of the method: as §2
EKVX = test: Growth inhibition of human EKVX cells after 48 hrs by sulforhodamine B assay; summary of the method: as §2
SF-539 = test: Growth inhibition of human SF539 cells after 48 hrs by sulforhodamine B assay; settings: SF-539, 48 h; summary of the method: as §2
HCT-116 = test: Growth inhibition of human HCT116 cells after 48 hrs by sulforhodamine B assay; settings: HCT-116, 48 h; summary of the method: as §2
OVCAR-5 = test: Growth inhibition of human OVCAR5 cells after 48 hrs by sulforhodamine B assay; settings: OVCAR-5, 48 h; summary of the method: as §2
NCI-H460 = test: Growth inhibition of human NCI-H460 cells after 48 hrs by sulforhodamine B assay; settings: NCI-H460, 48 h; summary of the method: as §2
Malme-3M = test: Growth inhibition of human MALME-3M cells after 48 hrs by sulforhodamine B assay; summary of the method: as §2
MDA-MB-231 = test: Growth inhibition of human MDA-MB-231 cells after 48 hrs by sulforhodamine B assay; settings: MDA-MB-231, 48 h; summary of the method: as §2
A549 = test: Growth inhibition of human A549 cells after 48 hrs by sulforhodamine B assay; settings: A549, 48 h; summary of the method: as §2
MOLT-4 = test: Growth inhibition of human MOLT4 cells after 48 hrs by sulforhodamine B assay; settings: MOLT-4, 48 h; summary of the method: as §2
KM12 = test: Growth inhibition of human KM12 cells after 48 hrs by sulforhodamine B assay; settings: KM12, 48 h; summary of the method: as §2
DU-145 = test: Growth inhibition of human DU145 cells after 48 hrs by sulforhodamine B assay; settings: DU-145, 48 h; summary of the method: as §2
BT-549 = test: Growth inhibition of human BT549 cells after 48 hrs by sulforhodamine B assay; settings: BT-549, 48 h; summary of the method: as §2
[1] = read-out: pLC50 (the source's name) (converted)

COc1ccc(Oc2nc3cc(N)cc(N)c3nc2-c2ccccc2)cc1 was tested, and the GI50 (ACHN) was 36.3 µM, the CC50 (ACHN; [1]) was over 100 µM and the TGI (ACHN; read-out: pTGI (converted)) was over 100 µM. For the same compound, the GI50 (SR) was 18.6 µM, the LC50 (concentration giving 50% net cell death) (SR) was over 100 µM and the TGI (SR; read-out: pTGI (converted)) was over 100 µM. For the same compound, the GI50 (UACC-257) was over 100 µM, the CC50 (UACC-257; [1]) was over 100 µM and the TGI (UACC-257; read-out: pTGI (converted)) was over 100 µM. For the same compound, the GI50 (NCI-H23) was 25.1 µM, the LC50 (50% net cell kill concentration) (NCI-H23) was over 100 µM and the TGI (NCI-H23; read-out: pTGI (converted)) was over 100 µM. The GI50 (CCRF-CEM) was 2.95 µM, the LC50 (CCRF-CEM) was over 100 µM and the TGI (CCRF-CEM; read-out: pTGI (converted)) was 12.6 µM. It also gave a GI50 (COLO 205) of over 100 µM, an LC50 (50% net cell kill) (COLO 205) of over 100 µM and a TGI (COLO 205; read-out: pTGI (converted)) of over 100 µM. It also gave a GI50 (T47D) of 15.1 µM, a CC50 (T47D; [1]) of over 100 µM and a TGI (T47D; read-out: pTGI (converted)) of 97.7 µM. For the same compound, the GI50 (TK-10) was 53.7 µM, the CC50 (TK-10; [1]) was over 100 µM and the TGI (TK-10; read-out: pTGI (converted)) was over 100 µM. For the same compound, the GI50 (SK-OV-3) was 25.7 µM, the CC50 (SK-OV-3; [1]) was over 100 µM and the TGI (SK-OV-3; read-out: pTGI (converted)) was 55 µM. The GI50 (HT-29) was 39.8 µM, the LC50 (HT-29) was over 100 µM and the TGI (HT-29; read-out: pTGI (converted)) was over 100 µM. It also gave a GI50 (SF-295) of 23.4 µM, an LC50 (50% net cell kill) (SF-295) of over 100 µM and a TGI (SF-295; read-out: pTGI (converted)) of 52.5 µM. The GI50 (RXF 393) was 20 µM, the CC50 (RXF 393; [1]) was over 100 µM and the TGI (RXF 393; read-out: pTGI (converted)) was 74.1 µM. For the same compound, the GI50 (SN12C) was 50.1 µM, the CC50 (SN12C; [1]) was over 100 µM and the TGI (SN12C; read-out: pTGI (converted)) was over 100 µM. For the same compound, the GI50 (SK-MEL-2) was 25.1 µM, the CC50 (SK-MEL-2; [1]) was over 100 µM and the TGI (SK-MEL-2; read-out: pTGI (converted)) was 87.1 µM. It also gave a GI50 (SK-MEL-5) of 44.7 µM, a CC50 (SK-MEL-5; [1]) of over 100 µM and a TGI (SK-MEL-5; read-out: pTGI (converted)) of over 100 µM. The LC50 (50% net cell death) (HOP-92) was 77.6 µM, the TGI (HOP-92; read-out: pTGI (converted)) was 8.13 µM and the GI50 (A498) was 49 µM. The CC50 (A498; [1]) was over 100 µM, the TGI (A498; read-out: pTGI (converted)) was over 100 µM and the GI50 (EKVX) was 24.5 µM. It also gave an LC50 (50% net cell kill) (EKVX) of over 100 µM, a TGI (EKVX; read-out: pTGI (converted)) of 63.1 µM and a GI50 (SF-539) of 23.4 µM. It also gave an LC50 (SF-539) of over 100 µM, a TGI (SF-539; read-out: pTGI (converted)) of 61.7 µM and a GI50 (HCT-116) of 28.8 µM. It also gave an LC50 (concentration causing 50% net cell death) (HCT-116) of over 100 µM, a TGI (HCT-116; read-out: pTGI (converted)) of 75.9 µM and a GI50 (OVCAR-5) of 95.5 µM. It also gave a CC50 (OVCAR-5; [1]) of over 100 µM, a TGI (OVCAR-5; read-out: pTGI (converted)) of over 100 µM and a GI50 (NCI-H460) of 30.9 µM. For the same compound, the LC50 (50% net cell kill) (NCI-H460) was over 100 µM, the TGI (NCI-H460; read-out: pTGI (converted)) was over 100 µM and the GI50 (Malme-3M) was 51.3 µM. For the same compound, the CC50 (Malme-3M; [1]) was over 100 µM, the TGI (Malme-3M; read-out: pTGI (converted)) was over 100 µM and the GI50 (MDA-MB-231) was 20.4 µM. The CC50 (MDA-MB-231; [1]) was over 100 µM, the TGI (MDA-MB-231; read-out: pTGI (converted)) was 64.6 µM and the GI50 (A549) was 37.2 µM. It also gave an LC50 (A549) of over 100 µM, a TGI (A549; read-out: pTGI (converted)) of over 100 µM and a GI50 (MOLT-4) of 5.37 µM. It also gave an LC50 (MOLT-4) of over 100 µM, a TGI (MOLT-4; read-out: pTGI (converted)) of 93.3 µM and a GI50 (KM12) of 37.2 µM. The LC50 (50% net cell kill) (KM12) was over 100 µM, the TGI (KM12; read-out: pTGI (converted)) was over 100 µM and the GI50 (DU-145) was 69.2 µM. For the same compound, the CC50 (DU-145; [1]) was over 100 µM, the TGI (DU-145; read-out: pTGI (converted)) was over 100 µM and the GI50 (BT-549) was 32.4 µM. The CC50 (BT-549; [1]) was over 100 µM and the TGI (BT-549; read-out: pTGI (converted)) was over 100 µM.
